Reference: the EternaBench riboswitch data

Tested on: MS2 coat protein
Experiment: apparent Kd, MS2 coat protein; higher = weaker binding; RNA-MaP array
In short: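 Binding of fluorescently labeled MS2 coat protein, at 1.5 nM to 3 μM and room temperature, was measured with or without input ligand on designed RNAs transcribed on an Illumina sequencing chip from sequenced DNA templates. Apparent Kd was defined as the median of per-cluster binding-curve fits. No design measured on fewer than 10 clusters was kept.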

[1] = designed as: OFF switch for flavin mononucleotide, no ligand
[2] = ligand present: flavin mononucleotide, designed as: OFF switch for flavin mononucleotide
[3] = designed as: OFF switch for theophylline, no ligand
[4] = ligand present: theophylline, designed as: OFF switch for theophylline
[5] = designed as: ON switch for flavin mononucleotide, no ligand
[6] = ligand present: flavin mononucleotide, designed as: ON switch for flavin mononucleotide
[7] = designed as: ON switch for theophylline, no ligand
[8] = ligand present: theophylline, designed as: ON switch for theophylline

Sequence	apparent Kd [1] [nM]	apparent Kd [2] [nM]	also measured
ACUGCUGUAGGAUAUCAACGAAAUAACAUGAGGAUCACCCAUGUGGCAGUGAUCAGCAGUUGAGAAGGACAUGGCC	10.9	11.3	
CGCGGACCACCUGAUACCAGCGCAGUCAUGCAUGAACCCAACAUGAGGAUCACCCAUGUACGCCCUUGGCAGCAGGGAAAAGUCG			apparent Kd [3]: 161 nM; apparent Kd [4]: 267 nM
UCGCAUUCAGGAUAUACUUAAAGGUGAACUGAUCAUAGCAAACAUGAGGAUCACCCAUGUAGAAGGGAAAUAUC	99.2	72.7	
UGCUGCUCGAGAGGAUAUACGAAAUGGAACAUGAGGAUCACCCAUGUAUAUCUCCACAAACAGACGUAGAAGGCACAAUAAGGA			apparent Kd [5]: 58.2 nM; apparent Kd [6]: 45.8 nM
CAAAACUGAGGAUAUACAAAGAAAUGGAACAUAGUACAGUAACAUGAGGAUCACCCAUGUAGAAGGCAGGACUA	6.01	6.6	
UAAGCACAUCAGAAGGCGCAUUAGUUGAACUUGCGAGGAUAUGAUCUGUCCUCAUCAACAUGAGGAUCACCCAUGUGUCAGCUC	37.6	140	
GAACACCAGAAGAAGGGAGACAUGAGGAUCACCCAUGUUUAAAUACGAAAUAAGGUAAAAGCAACACAGGAUAUUCGGCUCUAC			apparent Kd [5]: 22.6 nM; apparent Kd [6]: 18 nM
CACAUGAGGAUCACCCAUGUCGCGGUGUGACCGAUACUCGAAUAGGAUAUGCUUGACACUUCGUGGCAGAAGGAUUGAGGUUCG	76.6	54.9	
UUAUCGGUCUCAGGAUAUCAGUAUCACUCAUUAUGAGAAGGGAGACACUCCGGAACAUGAGGAUCACCCAUGUGGGCCUUGGGU	172	103	
CCUCACUUGAAGAAGGACAGCUUCGGUCACAUCGGAACAUGAGGAUCACCCAUGUGACGCGUGGUGUAGGAUAUUCGUAAGGCA	57.6	147	
GUAACGUGCAAAGGAUAUAUACAUGAGGAUCACCCAUGUCGGAAUGAGAUCAAGGUCGCUCGCCUAUAGAAGGUUGGCGCUACU	86.7	43.9	
AGGGUACAUGAGGAUCACCCAUGUUAGGAUAUGUCCGGUACGGCCGCCGUACCAGGCAACAGAAGGAACACAGC	30.2	26.2	
GGGAUCGGAGGAUAUCGGUGGUUUAACAUGAGGAUCACCCAUGUGAAUAAACAAGUGGAGCGAGAAGGCCGGCGCU	14.7	9.97	
CGCUAACAUGAGGAUCACCCAUGUGAGGAUAUUCGCGGCGGACCGGGCUUUGGCGCUCGAAGAAGGCACAACGG	12.8	24.5	
AGUGAGGUUCUAGGAUAUCUCCCUCGAGUGCAGCUACAUGAGGAUCACCCAUGUCAUGGGUGUCGAGAGAAGGAGAAGGGCUUA	74.5	104	
CGCAGACUGUUAGGAUAUGAUACUAACAUGAGGAUCACCCAUGUUUACUCAGUGGAUAAGCAGAGUCAGAAGGAACAUUACGCA			apparent Kd [5]: 12.2 nM; apparent Kd [6]: 9.29 nM
CUUGUGGCACAGGAUAUUCCGACGUAAUCAAAUGAAGAAGGGUGCACAUGAGGAUCACCCAUGUGUGAACACAA	12.3	26.8	
UAGUCAUCGGCAGGAUAUUCGCUAGUAGACUAUGAAGAAGGGCCACGUACCUCACAAACAUGAGGAUCACCCAUGUAUCUGGAC	39.2	29	
AAAAUUGAAGGAUAUACAUGAGGAUCACCCAUGUGCAACAUAUUUGAAUGGCCUCACGGUAGAAGGUCAAAACG	6.83	7.52	
UGACUGUCGAAAGGAUAUGGUCGCACGCACACAUCAGUGUUUCACAUGAGGAUCACCCAUGUGGUCCAGAAGGUUCAUAAAUAU			apparent Kd [5]: 197 nM; apparent Kd [6]: 122 nM
CGAGUUUGCAAAGGAUAUCGGUUUUGAACAGACCGAGAAGGUUGACUGUACAUGAGGAUCACCCAUGUGUGCUCGAUAUAAAGA			apparent Kd [5]: 7.72 nM; apparent Kd [6]: 7.04 nM
UCAGAUGUGAAGGAUAUUCCGCGAGCAGCUACGGAAGAAGGUCAAACAUGAGGAUCACCCAUGUGUCUCCCGGG	14.4	22.4	
GUGACUAAAUGCAAGGAUAUCCGCGGCGGUACAUGAGGAUCACCCAUGUCAAGAGUCCACUGGCAGGAGAAGGUGCCCUGCGUCAU			apparent Kd [5]: 7.57 nM; apparent Kd [6]: 6.07 nM
CAUAUCAAUUCAGGAUAUUCUGUUUAAUACAUGAGGAUCACCCAUGUCCUCCAAAGAUUAGCAAGGAAGAAGGGAAGUAAACAG	82.2	69	
AGUAGACGAGGAUAUACGGGCAUAUUUGAUAAGAAGAACAGACAUGAGGAUCACCCAUGUAGAAGGCGAGGCUA	11.1	10.6	
AUAAUAACAUGAGGAUCACCCAUGUCCUCUUGGCGGCGGCUUAGAAGGUCGACUACUUUUCUUUCGAAGGAUAUAACCUGUUCU	913	733	
AGCUUAAUUAUAGGAUAUGAGAGGACAUGAGGAUCACCCAUGUAGAUGUUUGCCACAUAGCCAGUUCAGAAGGAUAGAGCACCA	24.9	19.4	

Sequence	apparent Kd [1] [nM]	apparent Kd [2] [nM]	also measured
CAAGACAUGAGGAUCACCCAUGUGGUGUACCGAGGACCGGUACGGCCGCCACUCGUUCAUCGGUCGACAAGCUACCCUUCAAGGU			apparent Kd (designed as: ON switch for tryptophan, no ligand): 24.2 nM; apparent Kd (ligand present: tryptophan, designed as: ON switch for tryptophan): 38.7 nM
UGAUUAUACUUUGAGGAUAUACUAGGACUCACAUGAGGAUCACCCAUGUGUGCGGCUAUACGAGCGUAGAAGGCAAAUACUCCGGC			apparent Kd [5]: 9.31 nM; apparent Kd [6]: 7.91 nM
GUCACACAGUAGGAUACCAGCGUGGCUUAUCCCUGAUCGUACAUGAGGAUCACCCAUGUCCGCCCUUGGCAGCCUCCUGCUCGGA			apparent Kd [3]: 12.7 nM; apparent Kd [4]: 34.5 nM
ACAGAAAAUAGAGGAUAUACAAGAACAUGAGGAUCACCCAUGUAAUAACAAUAUGAUCGGUUCAAGAAGAAGGCUAAACAAAAU	14.2	12.8	
CCUUAGUGAGGAUAUGCAUAGCCUUGGCGGCCAGGAGCCAAGCAGAAGGCACAUGAGGAUCACCCAUGUCCGGU	16.6	22.8	
UAUUGCAAUGUGAGGAUAUCUCAAGAAAAGACAAGAGAGAAGGCACAUGAGGAUCACCCAUGUUAGAAACAAAA	19.3	110	
GAUAUACAUGAGGAUCACCCAUGUCCAAAUUAAGUUUUAGUAUAGGAUAUUGACCGCUAGGAUGUCAAGAAGGAUACCCGAGGU			apparent Kd [5]: 14.8 nM; apparent Kd [6]: 7.52 nM
CCUCGUGGACAGGAUAUACACUCGUAUGAUCAUGUAGAAGGGUCCACAUGAGGAUCACCCAUGUUGACAGCCGU	60.5	81.4	
AACGUCAACGUAAGGAUAUGCAGUAAGAGCGACAGGCAGAAGGUACAUGAGGAUCACCCAUGUUAACAGAACGG	8.79	9.6	
AGCACGAGCGCAGGAUAUGCAUAACCCGUAGCUGCAGAAGGGCGACAUGAGGAUCACCCAUGUAUAUCCAGAACUACAAUCUGA			apparent Kd [5]: 35.8 nM; apparent Kd [6]: 33 nM
GAAGAUCCGUAAGAUACCAGUGCAGAUCGGCACAUGAGGAUCACCCAUGUAAAGCAAGAACACCCUUGGCAGCUUUCGUAACAAC			apparent Kd [7]: 158 nM; apparent Kd [8]: 10.3 nM
GCCCUGCGCCCGGGACCGGCAAGAUCCAUGCGAGGACCGGUACGGCCGCCACUCGCAGACGUACAUGAGGAUCACCCAUGUCCUC			apparent Kd (designed as: OFF switch for tryptophan, no ligand): 565 nM; apparent Kd (ligand present: tryptophan, designed as: OFF switch for tryptophan): 663 nM
UGCUUUUACGGAGGAUAUCUUUGGUCGUUAUGAAGAGAAGGCCGUCCUAACAUGAGGAUCACCCAUGUAUCUCAUUACAGUCUC			apparent Kd [5]: 22.9 nM; apparent Kd [6]: 16.3 nM
CGUUACAUAGAGAAGGUUCAUAAGAUCAAAUAACAUGAGGAUCACCCAUGUAUGUAAGCAUGAGGAAAGGAUAUCUACCGCCAG			apparent Kd [5]: 144 nM; apparent Kd [6]: 70.1 nM
GGAUUCAGAGGAUAUACAUGAGGAUCACCCAUGUCAUUCAGCCAAGAUAUGUGUUUCAGUAGAAGGCUGAUCGG	22.3	18	
UUGAAACAUGAGGAUCACCCAUGUCAGGAUAUCUUAACCCACUUACGCGAGUGUAGCCAGAGAAGGGACAGCGG	12.1	17.4	
UAAAGCUGAAAGAAGGCUCCAUCGCUAGUACUGAGAGGAUAUUUCGUUGUUGACAUGAGGAUCACCCAUGUGGUUCGCCGGGCC			apparent Kd [5]: 49.4 nM; apparent Kd [6]: 26.8 nM
UACGGUGCAGGAUAUCGAAUUUCAAACAUGAGGAUCACCCAUGUCUAAUAUGGCGACUAACGAGAAGGGCAGGAAG	16.2	16	
CGGCGACAUGAGGAUCACCCAUGUUAGGAUAUUCAGUUAACUGUGUUUGAUCGUUUGAGAAGAAGGAACGUGAG	10.7	10.2	
AUAUAAACGCAGAAGGAUCGUUUCCUUUAAAUGAUAGGAUAUGCCAACCUUGACAUGAGGAUCACCCAUGUGUUACUCUGUUUU	113	98.2	
CGCUUGUUCAUAGGAUAUGCUAGGUAACUCAUGGUGAGUUGGGGAACAUGAGGAUCACCCAUGUGGCAGAAGGAUGGCGUUAAU	65	55.3	
AAUCGCCUGGGUCGCAUCCUUGCUCCGGAUACCAGUCAAUAGUUGGACCCUUGGCAGCCGUAGACAUGAGGAUCACCCAUGUAUA			apparent Kd [3]: 53.8 nM; apparent Kd [4]: 109 nM
CUUAUACAUGAGGAUCACCCAUGUGGUGAUACCAGCCACGAUCAAGGCCCUUGGCAGCACAAAGGGAAUAAUAUGAUUACAAAAC			apparent Kd [7]: 227 nM; apparent Kd [8]: 212 nM
UCCUCGUUUACAUGAGGAUCACCCAUGUGCUCGUCUAAACAUUAGGAUAUCGACCCUCUGCGCAUCGAGAAGGAAUACGGCGAG	192	204	
GACAUGAGGAUCACCCAUGUUAAAGAUCCCAGCAUGCAACUCAGAAGGCUAAACUGUGGAUAGAAAGAGGAUAUGAGUUUAUAC	9.62	9.57	
AAGAAAUUCUCACAUGAGGAUCACCCAUGUCCACACGACUAGAGAAGGGCCUUCUACGUGCACUGGCAGGAUAUCUAACCGGGA	140	87.5	
UCCCGAAAGAAGAAGGGUACACCGAGCUGGUAACACAGCAAAACAUGAGGAUCACCCAUGUCUGAACAGGAUAUUCCGCGAGUA			apparent Kd [5]: 31.9 nM; apparent Kd [6]: 25.5 nM
